Assay outcomes (PubChem BioAssay)
Hits are enriched below; roughly 1.9% of the tested compounds scored in any of these assays.
PLCb3 inh – PLC-beta3 (human) inhibition, primary screen. inhibition, % at 12.2 µM. AID 720704. Q01970. 0.18% of 370,000 active. Purified PLC-beta3, fluorogenic substrate, fluorescence; in the data active = inhibition above about 11%;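 also: 0% = median of compound wells on plate and 100% = full blocker control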
procasp7 counter – counter-screen: procaspase-7 (human) activation; AID 463210; activation, % at 8.5 µM; P55210; recombinant procaspase-7, Ac-DEVD-pNA absorbance 405 nm; D23A/D198A/D206A triple mutant, cannot self-cleave; scale: DMSO 0, 5 µM enzyme 100; 0.093% of 330,000 active;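 active = percent activation above the screen-wide mean plus 3 SD, cut at about 25% in these data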
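System: Procaspase-7 triple mutant (PC-7 D3A); measure: % activation from two-timepoint absorbance difference, scaled to controls; times: 1 h compound preincubation, 2 h substrate cleavage, 25 °C; also added: Ac-DEVD-pNA substrate, 400 µM as added; measured by: Epi-absorbance of released pNA at 405 nm, two timepoints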
proCasp3 act – activators of human procaspase-3. recombinant procaspase-3 D3A, Ac-DEVD-pNA absorbance 405 nm. activation, % at 8.5 µM. 0.11% of 330,000 active. P42574;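 active = activation above the mean of all tested compounds plus 3 SD, cut at about 21% in these data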;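 also: 0% = DMSO alone and 100% = DMSO wells spiked with extra 5 µM PC-3 D3A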
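Test system: Procaspase-3 D3A mutant, all three cleavage aspartates alanine | Dosing: Single dose, 8.5 µM nominal compound, 0.8% DMSO | Schedule: 1 h preincubation, 2 h reaction | Technique: 405 nm absorbance of p-nitroaniline, reads at 0 and 120 min | Repeats: One well per compound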
Arr AP2 block – blocks beta-arrestin peptide binding to AP2 adaptin. FITC-arrestin peptide / GST-AP2 beads, flow cytometry; AP2 beta2 appendage carries R879A mutation. AID 504490. 0.31% of 340,000 active. inhibition, % at 10 µM;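 active = inhibition above a set limit, near 3 SD of compounds lacking own fluorescence, cut at about 54% in these data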;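 also: plate controls were DMSO wells for no effect and 5 µM unlabelled arrestin peptide for full effect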
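Test system: GST-tagged AP2 beta2-adaptin appendage (R879A) on 4 µm glutathione beads; also added: fluorescein-tagged arrestin peptide at 50 nM final; timing: 12 min plus 1 h, RT; signal: flow cytometry, FL1 (488/535 nm); read-out: percent drop in bead-associated FITC signal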
PLCg1 inh – blocks human PLC-gamma1 enzyme activity; purified PLC-gamma1, fluorogenic substrate, fluorescence; 0.84% of 370,000 active; AID 720700; inhibition, % at 12.2 µM
HGIII-sPLA2 inh – Blocks human group III sPLA2 activity; 0.56% of 370,000 active; Q9NZ20; AID 743126; inhibition, % at 12.2 µM; QFRET BODIPY PC-A2 liposome hydrolysis, fluorescence;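 active = inhibition above mean plus 3 SD of compounds lying within the high and low control bounds, cut at about 19% in these data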;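 also: 0% = median of test compound wells and 100% = no enzyme DMSO wells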
Target sequence (Q9NZ20 whole entry, looked up): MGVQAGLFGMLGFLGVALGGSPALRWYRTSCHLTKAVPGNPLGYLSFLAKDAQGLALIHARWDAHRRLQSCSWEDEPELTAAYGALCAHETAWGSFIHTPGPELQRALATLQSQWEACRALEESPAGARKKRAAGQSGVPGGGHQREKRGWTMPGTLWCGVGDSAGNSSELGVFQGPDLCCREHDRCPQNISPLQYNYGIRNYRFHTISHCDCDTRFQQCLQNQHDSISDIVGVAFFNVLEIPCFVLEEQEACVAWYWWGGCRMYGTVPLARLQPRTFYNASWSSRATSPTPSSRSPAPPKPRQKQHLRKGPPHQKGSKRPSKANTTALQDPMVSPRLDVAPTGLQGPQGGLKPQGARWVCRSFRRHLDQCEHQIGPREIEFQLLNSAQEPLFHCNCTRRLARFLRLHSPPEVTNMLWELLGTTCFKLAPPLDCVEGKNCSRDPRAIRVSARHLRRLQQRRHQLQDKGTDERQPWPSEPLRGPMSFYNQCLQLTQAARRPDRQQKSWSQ
PLCgamma1 ctr – inhibits human PLC-gamma1 in PLC-beta3 counter-screen | shares compounds with PLCg1 inh | purified PLC-gamma1, fluorogenic substrate, fluorescence | inhibition, % at 12.3 µM | 3.1% of 3,300 active
PLCbeta3 conf – confirmation of human PLC-beta3 inhibitors; shares compounds with PLCg1 inh; purified PLC-beta3, fluorogenic substrate fluorescence; inhibition, % at 12.3 µM; 1% of 3,300 active; in the data active = inhibition above about 11%
* hit, by the source's call; i = inactive; nt = no result given. Rule as the data show it, unless noted: active = inhibition above about 9.5%; inactive = the rest.

SMILES	PLCb3 inh	procasp7 counter	proCasp3 act	Arr AP2 block	PLCg1 inh	HGIII-sPLA2 inh	PLCgamma1 ctr	PLCbeta3 conf
Cc1n[nH]c(C)c1NC(=O)CN1CCN(S(=O)(=O)c2ccc(C(F)(F)F)cc2)CC1	-4	nt	nt	-5	10*	4	5	-1
O=C(N/N=C/c1cccc(F)c1)c1c(O)c2c([nH]c1=O)CCCC2	12*	7	4	28	6	4	-2	0
COc1ccc(OC)c(S(=O)(=O)NCCCN2CCOCC2)c1	-2	3	-7	0	12*	1	-7	-1
Cc1ccc(N2C(=O)CS(=O)(=O)CC2=O)cc1	1	-3	-5	3	-4	-10	nt	nt
COc1ccc(C(C)NC(=O)c2ccncc2)cc1OC (stereo not given)	-3	4	1	-12	1	1	nt	nt
Cc1onc(-c2ccccc2)c1CNS(=O)(=O)c1cccc(Cl)c1	6	-1	-7	8	11*	-12	-6	1
CN(C)C(=O)Cn1c(SCC(=O)N2CCCc3ccccc32)nc2ccccc21	0	0	3	-3	10*	9	2	-28
Cc1cccc(-c2cccc3[nH]c4c(c23)CCN2C(=O)[C@H]3[C@H](C)ON(C)[C@H]3C[C@@H]42)c1	i	nt	nt	nt	-362	-10	nt	nt
O=c1c2ccccc2n(Cc2ccco2)n1[C@@H](Cc1ccccc1)Cn1cc(C2CCCC2)nn1	-84	nt	nt	nt	-61	7	nt	nt
O=C(OCc1ccccc1C(F)(F)F)c1cc([N+](=O)[O-])ccc1N1CCOCC1	3	-3	-8	-3	10*	-11	-1	2
CCOC(=O)c1c(C)c(C(=O)Nc2ccc(F)cc2)c(C)n1C	3	0	1	2	13*	1	-4	1
COC(=O)c1cc(C)nc2c1C(=O)C(=O)C=C2N1CCOCC1	-2	-4	-6	3	14*	-2	49*	11*
Cc1ccc(/C=N/N2CCN(Cc3ccccc3)CC2)cc1	-5	-7	7	-2	1	3	nt	nt
Cc1ccc(C(NC(=O)N2CC(C)OC(C)C2)C(Cl)Cl)cc1F (stereo not given)	13*	7	9	-15	7	1	-1	4
Cc1cccc2[nH]c(CN(C)C(=O)C3CCC(=O)N(C4CC4)C3)nc12 (stereo not given)	-4	4	-1	-17	-1	2	nt	nt
O=C(CCCN1C(=O)/C(=C/c2ccco2)SC1=S)Nc1cccc(C(=O)O)c1	-12	-21	-8	24	11*	-23	9	-14
O=C(Cc1ccc(NC(=O)C2CCCN(C(=O)C3CCCCC3)C2)cc1)Nc1ccc(C(=O)N2CCOCC2)cc1 (stereo not given)	9	nt	nt	-19	10*	0	-5	0
O=C(COC(=O)Cn1cnc2ccccc21)Nc1ccc(Br)cc1	2	nt	nt	nt	3	-11	nt	nt
CC1CCN(C(=O)Cn2c(=O)n(CCCC(=O)NCc3ccco3)c(=O)c3sccc32)CC1	-2	0	1	1	13*	3	-7	-2
COc1ccc(C2NC(=O)NC(C)=C2C(=O)OCC2CCCCC2)cc1OC (stereo not given)	-1	6	-1	9	11*	3	-4	-1
COc1ccc(C(=O)CSc2nnc(-c3ccccc3)n2-c2ccc(Cl)cc2)cc1	-1	nt	nt	nt	-3	-8	nt	nt
CCCCCCCCN1C(=O)[C@@H](CC(=O)NCCCN2CCCC2=O)C[C@@]2(C(=O)OC)C1=C[C@H](C(C)C)O[C@@H]2C1CC1	2	nt	nt	nt	0	-16	nt	nt
COc1cccc(NC(=O)c2cccc(NC(=O)c3ccco3)c2)c1	1	nt	nt	nt	0	-2	nt	nt
CCCc1nc2ccc(C)cn2c1Cc1ccccc1C(F)(F)F	-23	nt	nt	nt	-13	-4	nt	nt
